# Measured values from ChEMBL document CHEMBL4390675, “Dopamine D4 Receptor-Selective Compounds Reveal Structure-Activity Relationships that Engender Agonist Efficacy” (J Med Chem, 2019).
# Activity calls are given as the source filed them. No cut-off for these calls is given here.
# Target: T1, D(2) dopamine receptor (Homo sapiens, UniProt P14416)
# Test: Agonist activity at human D2L receptor expressed in CHOK1 cells assessed as induction of beta-arrestin recruitment measured after 90 mins by luminescence assay relative to control
# Assay type: cell-based
# Details: not given
# Outline: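 PathHunter enzyme-complementation assay in CHO-K1 cells stably expressing human D2R long isoform, seeded 2625 cells/well and incubated overnight. Compounds diluted in PBS with 0.2 μM sodium metabisulfite, tested at multiple concentrations, 90 min at 37 °C. Detection reagent then 45–60 min at room temperature, luminescence read. Normalized to maximal dopamine response. Nonlinear regression of triplicate runs, n = 3–4.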
# T1 sequence (P14416 whole entry): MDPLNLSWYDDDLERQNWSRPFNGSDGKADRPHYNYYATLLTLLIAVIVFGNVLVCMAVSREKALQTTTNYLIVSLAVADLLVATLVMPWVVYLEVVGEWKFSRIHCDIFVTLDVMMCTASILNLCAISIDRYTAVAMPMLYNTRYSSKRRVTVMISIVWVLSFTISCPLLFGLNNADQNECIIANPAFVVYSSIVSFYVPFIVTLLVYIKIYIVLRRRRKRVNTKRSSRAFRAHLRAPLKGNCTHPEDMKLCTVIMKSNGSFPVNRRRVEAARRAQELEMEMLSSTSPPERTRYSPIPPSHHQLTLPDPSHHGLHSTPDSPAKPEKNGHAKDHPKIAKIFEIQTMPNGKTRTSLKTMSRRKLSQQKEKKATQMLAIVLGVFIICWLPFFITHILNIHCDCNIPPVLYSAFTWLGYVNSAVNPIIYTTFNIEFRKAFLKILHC
row,SMILES,Emax
1,Cc1cccc(NC(=O)CCN2CCC(c3ccccn3)CC2)c1,48.9%

# Target: T2, D(3) dopamine receptor (Homo sapiens, UniProt P35462)
# T2 sequence (P35462 whole entry): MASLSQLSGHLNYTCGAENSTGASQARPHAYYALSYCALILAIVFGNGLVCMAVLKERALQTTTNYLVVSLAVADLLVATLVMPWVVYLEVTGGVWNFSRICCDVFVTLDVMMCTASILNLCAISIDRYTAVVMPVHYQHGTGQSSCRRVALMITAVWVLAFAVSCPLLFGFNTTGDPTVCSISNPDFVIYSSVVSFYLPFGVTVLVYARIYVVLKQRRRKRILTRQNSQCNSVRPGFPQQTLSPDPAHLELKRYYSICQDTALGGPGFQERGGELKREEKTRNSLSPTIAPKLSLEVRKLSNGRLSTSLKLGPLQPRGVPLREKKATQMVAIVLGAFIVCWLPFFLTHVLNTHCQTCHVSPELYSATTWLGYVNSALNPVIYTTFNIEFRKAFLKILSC
# Test: Agonist activity at human D3 receptor expressed in CHOK1 cells assessed as induction of beta-arrestin recruitment measured after 90 mins by luminescence assay
# Assay type: cell-based
# Details: not given
# Outline: (§1)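 PathHunter enzyme-complementation assay in CHO-K1 cells stably expressing human D2R long isoform, D3R or D4R, seeded overnight in Ham's F12/10% FBS. Compounds were diluted in PBS with 0.2 μM sodium metabisulfite and applied at multiple concentrations for 90 min at 37 °C. Detection reagent was added for 45–60 min at room temperature, then luminescence was read. Values are % of maximal dopamine response, from nonlinear regression of triplicate runs, mean ± SEM, n = 3–4.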
row,SMILES,EC50
1,O=C(CN1CCN(c2ccc(Cl)cn2)CC1)Nc1cncnc1,Not Active
2,O=C(CN1CCN(c2ccc(Cl)cn2)CC1)Nc1cccnc1,Not Active
3,O=C(CN1CCN(c2ccccn2)CC1)Nc1cncnc1,Not Active

# Same assay, conditions: read-out: EC50
row,SMILES,EC50
1,Cc1cccc(NC(=O)CCN2CCC(c3ccccn3)CC2)c1,0.97 µM

# Target: T3, D(4) dopamine receptor (Homo sapiens, UniProt P21917)
# T3 sequence (P21917 whole entry): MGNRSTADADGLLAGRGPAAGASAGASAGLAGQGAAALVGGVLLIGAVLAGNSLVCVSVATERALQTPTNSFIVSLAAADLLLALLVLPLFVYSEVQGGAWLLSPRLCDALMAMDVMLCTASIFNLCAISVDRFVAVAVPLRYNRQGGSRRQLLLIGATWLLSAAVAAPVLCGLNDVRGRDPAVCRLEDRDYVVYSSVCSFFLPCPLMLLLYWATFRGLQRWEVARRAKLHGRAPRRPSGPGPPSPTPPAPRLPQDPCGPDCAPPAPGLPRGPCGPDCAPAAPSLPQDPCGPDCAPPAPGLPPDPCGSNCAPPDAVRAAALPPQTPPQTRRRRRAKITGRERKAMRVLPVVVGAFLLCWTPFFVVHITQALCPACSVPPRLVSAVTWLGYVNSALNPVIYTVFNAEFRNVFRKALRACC
# Test: Antagonist activity at human D4 receptor expressed in CHOK1 cells assessed as inhibition of dopamine-induced beta-arrestin recruitment measured after 90 mins by luminescence assay
# Assay type: cell-based
# Details: not given
row,SMILES,IC50
1,O=C(CN1CCN(c2ccccn2)CC1)Nc1cncnc1,Not Active

# Same assay, conditions: read-out: IC50
row,SMILES,IC50
1,O=C(CN1CCN(c2ccc(Cl)cn2)CC1)Nc1cncnc1,> 100 µM
2,Cc1cccc(NC(=O)CCN2CCC(c3ccccn3)CC2)c1,3.8 µM
3,O=C(CN1CCN(c2ccc(Cl)cn2)CC1)Nc1cccnc1,23.4 µM

# Target: T2, D(3) dopamine receptor
# Test: Displacement of [3H]N-methylspiperone from human D3 receptor expressed in HEK293 cell membranes measured after 60 mins by scintillation counting method
# Details: not given
# Outline: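 HEK293 cells stably expressing human D3R; membranes in EBSS buffer pH 7.4, stored at −80 °C. 20 μg protein/well with 0.4 nM [3H]N-methylspiperone (final), half-log dilutions in 30% DMSO, in triplicate. 60 min at room temperature, then GF/B filtration. Nonspecific binding with 10 μM (+)-butaclamol.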
row,SMILES,Ki
1,O=C(CN1CCN(c2ccc(Cl)cn2)CC1)Nc1cncnc1,> 50 µM
2,Cc1cccc(NC(=O)CCN2CCC(c3ccccn3)CC2)c1,3.04 µM
3,O=C(CN1CCN(c2ccc(Cl)cn2)CC1)Nc1cccnc1,> 50 µM
4,O=C(CN1CCN(c2ccccn2)CC1)Nc1cncnc1,> 50 µM

# Target: T1, D(2) dopamine receptor
# Test: Antagonist activity at human D2L receptor expressed in CHOK1 cells assessed as inhibition of dopamine-induced beta-arrestin recruitment measured after 90 mins by luminescence assay
# Assay type: cell-based
# Details: not given
# Outline: (§2)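 Antagonist-mode PathHunter β-arrestin assay in CHO-K1 cells stably expressing human D2R long isoform or D3R, seeded overnight. Compound dilutions in PBS with 0.2 μM metabisulfite were co-incubated with an EC80 dopamine concentration for 90 min at 37 °C. Detection reagent was added for 45–60 min at room temperature, then luminescence was read. Values are % of dopamine EC80 response, from nonlinear regression of triplicate runs, n = 3–4.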
row,SMILES,IC50
1,O=C(CN1CCN(c2ccc(Cl)cn2)CC1)Nc1cncnc1,Not Active
2,O=C(CN1CCN(c2ccc(Cl)cn2)CC1)Nc1cccnc1,Not Active
3,O=C(CN1CCN(c2ccccn2)CC1)Nc1cncnc1,Not Active

# Target: T1, D(2) dopamine receptor
# Test: Agonist activity at human D2L receptor expressed in CHOK1 cells assessed as induction of beta-arrestin recruitment measured after 90 mins by luminescence assay
# Assay type: cell-based
# Details: not given
# Outline: as §1
row,SMILES,EC50
1,O=C(CN1CCN(c2ccc(Cl)cn2)CC1)Nc1cncnc1,Not Active
2,O=C(CN1CCN(c2ccc(Cl)cn2)CC1)Nc1cccnc1,Not Active
3,O=C(CN1CCN(c2ccccn2)CC1)Nc1cncnc1,Not Active

# Target: T3, D(4) dopamine receptor
# Test: Antagonist activity at human D4 receptor expressed in CHOK1 cells assessed as suppression of dopamine-induced inhibition of forskolin-stimulated cAMP accumulation measured after 30 mins by Eu-cAMP tracer based TR-FRET assay
# Assay type: functional, cell-based
# Details: not given
row,SMILES,IC50
1,O=C(CN1CCN(c2ccc(Cl)cn2)CC1)Nc1cncnc1,> 100 µM
2,Cc1cccc(NC(=O)CCN2CCC(c3ccccn3)CC2)c1,6.34 µM
3,O=C(CN1CCN(c2ccc(Cl)cn2)CC1)Nc1cccnc1,40 µM
4,O=C(CN1CCN(c2ccccn2)CC1)Nc1cncnc1,> 100 µM

# Target: T1, D(2) dopamine receptor
# Test: Antagonist activity at human D2L receptor expressed in CHOK1 cells assessed as suppression of dopamine-induced inhibition of forskolin-stimulated cAMP accumulation measured after 30 mins by Eu-cAMP tracer based TR-FRET assay relative to dopamine
# Assay type: cell-based
# Details: 0.5 h
row,SMILES,inhibition (INH)
1,O=C(CN1CCN(c2ccc(Cl)cn2)CC1)Nc1cncnc1,76.2%
2,O=C(CN1CCN(c2ccc(Cl)cn2)CC1)Nc1cccnc1,100%
3,O=C(CN1CCN(c2ccccn2)CC1)Nc1cncnc1,98.1%

# Target: D(1A) dopamine receptor (Homo sapiens) (UniProt P21728)
# Sequence (P21728 whole entry): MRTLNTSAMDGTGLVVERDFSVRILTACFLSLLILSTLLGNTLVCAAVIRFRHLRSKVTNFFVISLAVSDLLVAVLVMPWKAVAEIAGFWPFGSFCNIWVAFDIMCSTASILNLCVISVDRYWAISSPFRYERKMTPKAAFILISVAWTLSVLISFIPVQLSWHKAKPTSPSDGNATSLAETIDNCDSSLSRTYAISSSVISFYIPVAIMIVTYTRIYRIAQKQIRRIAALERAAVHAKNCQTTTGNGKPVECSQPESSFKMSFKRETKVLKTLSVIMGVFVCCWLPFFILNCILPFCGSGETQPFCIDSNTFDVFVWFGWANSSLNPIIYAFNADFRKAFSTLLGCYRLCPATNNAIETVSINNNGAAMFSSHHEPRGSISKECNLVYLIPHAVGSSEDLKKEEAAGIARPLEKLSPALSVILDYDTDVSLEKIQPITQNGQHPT
# Test: Antagonist activity at D1 receptor (unknown origin) stably expressed in CHOK1 cells assessed as inhibition of dopamine-induced beta-arrestin recruitment measured after 90 mins by luminescence assay
# Assay type: cell-based
# Details: not given
row,SMILES,inhibition
1,Cc1cccc(NC(=O)CCN2CCC(c3ccccn3)CC2)c1,inactive

# Target: T1, D(2) dopamine receptor
# Test: Agonist activity at human D2L receptor expressed in CHOK1 cells assessed as inhibition of forskolin-induced cAMP accumulation measured after 30 mins by Eu-cAMP tracer based TR-FRET assay relative to dopamine
# Assay type: cell-based
# Details: 0.5 h
row,SMILES,Emax
1,Cc1cccc(NC(=O)CCN2CCC(c3ccccn3)CC2)c1,83.1%

# Target: T3, D(4) dopamine receptor
# Test: Agonist activity at human D4 receptor expressed in CHOK1 cells assessed as inhibition of forskolin-induced cAMP accumulation measured after 30 mins by Eu-cAMP tracer based TR-FRET assay
# Assay type: functional, cell-based
# Details: not given
# Outline: (§3)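 LANCE Ultra TR-FRET cAMP assay in CHO-K1 cells stably expressing human D2R long isoform or D4R. Cells were plated in HBSS/5 mM HEPES/0.2 μM metabisulfite, then immediately given compound plus forskolin (10 μM final) for 30 min at room temperature. Eu-cAMP tracer and ULight-anti-cAMP were added for 2 h in the dark. Values are % of maximal dopamine signal, nonlinear regression of triplicate runs, n = 3–4.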
row,SMILES,EC50
1,O=C(CN1CCN(c2ccc(Cl)cn2)CC1)Nc1cncnc1,Not Active
2,O=C(CN1CCN(c2ccc(Cl)cn2)CC1)Nc1cccnc1,Not Active
3,O=C(CN1CCN(c2ccccn2)CC1)Nc1cncnc1,Not Active

# Same assay, conditions: read-out: EC50
row,SMILES,EC50
1,Cc1cccc(NC(=O)CCN2CCC(c3ccccn3)CC2)c1,0.349 µM

# Target: T2, D(3) dopamine receptor
# Test: Displacement of [3H](R)-(+)-7-OH-DPAT from human D3 receptor expressed in HEK293 cell membranes measured after 90 mins by scintillation counting method
# Details: not given
# Outline: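 Fresh HEK293 hD3R membranes (40 μg/well) in 50 mM Tris, 10 mM MgCl2, 1 mM EDTA, pH 7.4 were incubated with 0.5 nM [3H]-(R)-(+)-7-OH-DPAT and half-log compound dilutions in 30% DMSO for 90 min at room temperature. Nonspecific binding was defined with 10 μM (+)-butaclamol. Samples were filtered on PEI-soaked GF/B filters and counted by scintillation.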
row,SMILES,Ki
1,Cc1cccc(NC(=O)CCN2CCC(c3ccccn3)CC2)c1,0.51 µM

# Target: T3, D(4) dopamine receptor
# Test: Displacement of [3H]N-methylspiperone from human D4.4 receptor expressed in HEK293 cell membranes measured after 60 mins by scintillation counting method
# Details: not given
# Outline: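 Frozen HEK293 membranes stably expressing human D4.4R (30 μg/well) in EBSS-bicarbonate buffer, pH 7.4, were incubated with 0.4 nM [3H]N-methylspiperone and half-log compound dilutions (30% DMSO vehicle) for 60 min at room temperature. Nonspecific binding was defined by 10 μM (+)-butaclamol. Samples were filtered on GF/B filters and counted by scintillation.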
row,SMILES,Ki
1,O=C(CN1CCN(c2ccc(Cl)cn2)CC1)Nc1cncnc1,> 50 µM
2,Cc1cccc(NC(=O)CCN2CCC(c3ccccn3)CC2)c1,> 10 µM
3,O=C(CN1CCN(c2ccc(Cl)cn2)CC1)Nc1cccnc1,5 µM
4,O=C(CN1CCN(c2ccccn2)CC1)Nc1cncnc1,39.3 µM

# Target: D(1B) dopamine receptor (Homo sapiens) (UniProt P21918)
# Sequence (P21918 whole entry): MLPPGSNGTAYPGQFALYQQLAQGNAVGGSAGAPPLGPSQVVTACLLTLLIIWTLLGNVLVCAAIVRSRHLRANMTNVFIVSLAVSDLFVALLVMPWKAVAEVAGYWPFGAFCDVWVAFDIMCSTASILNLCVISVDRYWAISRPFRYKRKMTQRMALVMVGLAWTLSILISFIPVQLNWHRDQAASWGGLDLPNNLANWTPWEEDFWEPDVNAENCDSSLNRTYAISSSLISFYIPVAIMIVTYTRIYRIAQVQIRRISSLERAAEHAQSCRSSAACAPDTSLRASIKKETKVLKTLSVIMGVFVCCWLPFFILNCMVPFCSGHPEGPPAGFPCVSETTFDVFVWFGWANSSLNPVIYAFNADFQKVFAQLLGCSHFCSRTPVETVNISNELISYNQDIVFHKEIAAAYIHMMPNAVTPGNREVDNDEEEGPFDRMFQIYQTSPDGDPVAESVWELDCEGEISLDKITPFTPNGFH
# Test: Antagonist activity at D5 receptor (unknown origin) stably expressed in CHOK1 cells assessed as inhibition of dopamine-induced beta-arrestin recruitment measured after 90 mins by luminescence assay
# Assay type: cell-based
# Details: not given
row,SMILES,inhibition
1,Cc1cccc(NC(=O)CCN2CCC(c3ccccn3)CC2)c1,inactive

# Target: T1, D(2) dopamine receptor
# Test: Agonist activity at human D2L receptor expressed in CHOK1 cells assessed as inhibition of forskolin-induced cAMP accumulation measured after 30 mins by Eu-cAMP tracer based TR-FRET assay
# Assay type: cell-based
# Details: not given
# Outline: as §3
row,SMILES,EC50
1,O=C(CN1CCN(c2ccc(Cl)cn2)CC1)Nc1cncnc1,Not Active
2,O=C(CN1CCN(c2ccc(Cl)cn2)CC1)Nc1cccnc1,Not Active
3,O=C(CN1CCN(c2ccccn2)CC1)Nc1cncnc1,Not Active

# Target: D(1A) dopamine receptor (Homo sapiens) (UniProt P21728)
# Test: Agonist activity at D1 receptor (unknown origin) stably expressed in CHOK1 cells assessed as induction of beta-arrestin recruitment measured after 90 mins by luminescence assay
# Assay type: cell-based
# Details: not given
row,SMILES,Activity
1,Cc1cccc(NC(=O)CCN2CCC(c3ccccn3)CC2)c1,inactive

# Target: T3, D(4) dopamine receptor
# Test: Agonist activity at human D4 receptor expressed in CHOK1 cells assessed as induction of beta-arrestin recruitment measured after 90 mins by luminescence assay
# Assay type: cell-based
# Details: not given
# Outline: as §1
row,SMILES,EC50
1,O=C(CN1CCN(c2ccc(Cl)cn2)CC1)Nc1cncnc1,Not Active
2,Cc1cccc(NC(=O)CCN2CCC(c3ccccn3)CC2)c1,Not Active
3,O=C(CN1CCN(c2ccc(Cl)cn2)CC1)Nc1cccnc1,Not Active
4,O=C(CN1CCN(c2ccccn2)CC1)Nc1cncnc1,Not Active

# Target: T2, D(3) dopamine receptor
# Test: Agonist activity at human D3 receptor expressed in CHOK1 cells assessed as induction of beta-arrestin recruitment measured after 90 mins by luminescence assay relative to control
# Assay type: cell-based
# Details: not given
# Outline: as §1
row,SMILES,Emax
1,Cc1cccc(NC(=O)CCN2CCC(c3ccccn3)CC2)c1,55.4%

# Target: T2, D(3) dopamine receptor
# Test: Antagonist activity at human D3 receptor expressed in CHOK1 cells assessed as inhibition of dopamine-induced beta-arrestin recruitment measured after 90 mins by luminescence assay
# Assay type: cell-based
# Details: not given
# Outline: as §2
row,SMILES,IC50
1,O=C(CN1CCN(c2ccc(Cl)cn2)CC1)Nc1cncnc1,Not Active
2,O=C(CN1CCN(c2ccc(Cl)cn2)CC1)Nc1cccnc1,Not Active
3,O=C(CN1CCN(c2ccccn2)CC1)Nc1cncnc1,Not Active

# Same assay, conditions: read-out: IC50
row,SMILES,IC50
1,Cc1cccc(NC(=O)CCN2CCC(c3ccccn3)CC2)c1,> 50 µM

# Target: D(1B) dopamine receptor (Homo sapiens) (UniProt P21918)
# Test: Agonist activity at D5 receptor (unknown origin) stably expressed in CHOK1 cells assessed as induction of beta-arrestin recruitment measured after 90 mins by luminescence assay
# Assay type: cell-based
# Details: not given
row,SMILES,Activity
1,Cc1cccc(NC(=O)CCN2CCC(c3ccccn3)CC2)c1,inactive

# Target: T1, D(2) dopamine receptor
# Test: Antagonist activity at human D2L receptor expressed in CHOK1 cells assessed as inhibition of dopamine-induced beta-arrestin recruitment measured after 90 mins by luminescence assay relative to control
# Assay type: cell-based
# Details: not given
# Outline: as §2
row,SMILES,INH
1,O=C(CN1CCN(c2ccc(Cl)cn2)CC1)Nc1cncnc1,Not Active
2,Cc1cccc(NC(=O)CCN2CCC(c3ccccn3)CC2)c1,72.1%
3,O=C(CN1CCN(c2ccc(Cl)cn2)CC1)Nc1cccnc1,Not Active
4,O=C(CN1CCN(c2ccccn2)CC1)Nc1cncnc1,Not Active
